Data: ChEMBL document CHEMBL1124688, “9,11-Epoxy-9-homo-14-thiaprost-5-enoic acid derivatives: potent thromboxane A2 antagonists” (J Med Chem, 1989)
“And” between values parts separate entries of the source, which are not always exact repeats. Equal values may be shown once.

Assays:
[1] = organism: Rattus norvegicus; experiment: Concentration required to elicit 50% of the maximal contraction of rat stomach strip; type: functional
In short: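 Rat stomach strip contraction was measured as the concentration giving 50% of the maximal contraction produced by 3×10^-7 M serotonin.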

[2] = molecular target: T1, Thromboxane A2 receptor (Homo sapiens, UniProt P21731); experiment: Inhibition of specific binding of HSQ(5,6-di-3H-SQ 29,548) in washed platelets; set-up: species or system Cavia porcellus
T1 sequence (P21731 whole entry): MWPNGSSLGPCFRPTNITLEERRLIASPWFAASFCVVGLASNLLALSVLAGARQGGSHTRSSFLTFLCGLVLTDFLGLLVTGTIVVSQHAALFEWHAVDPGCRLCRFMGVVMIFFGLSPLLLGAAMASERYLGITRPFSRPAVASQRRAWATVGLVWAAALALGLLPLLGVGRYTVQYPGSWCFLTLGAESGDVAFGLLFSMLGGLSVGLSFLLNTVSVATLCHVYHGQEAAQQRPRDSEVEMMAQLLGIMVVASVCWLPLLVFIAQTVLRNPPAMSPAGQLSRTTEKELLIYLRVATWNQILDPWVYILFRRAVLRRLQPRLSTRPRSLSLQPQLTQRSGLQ

[3] = organism: Homo sapiens; experiment: In vitro evaluation for arachidonic acid induced platelet aggregation of human platelet-rich plasma; type: functional; conditions: read-out: I50
In short: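 Human platelet-rich plasma was aggregated with arachidonic acid (800 μM). An ADP (20 μM)-induced aggregation run served as a counter-screen.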

[4] = tested on: Cavia porcellus; experiment: Inhibition of arachidonic acid-induced response in guinea pigs by 1 mg/kg of intravenously administered compound; type: functional; set-up: scale not given: the % may be the effect or the level left; conditions: route intravenous
In short: (§1)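 Anesthetized guinea pigs were challenged with arachidonic acid, and lung mechanics (lung resistance, dynamic compliance) and mean arterial blood pressure were recorded. Compounds were given as a 1.0 mg/kg rapid iv infusion, with n = 5 versus vehicle. Inhibition above 100% denotes reversal of the blood-pressure response.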

[5] = tested on: Cavia porcellus; experiment: Change in mean arterial blood pressure(MABP) in guinea pigs by 1 mg/kg of intravenously administered compound; activity MABP; type: functional, Artery; conditions: route intravenous; in short: as §1
[6] = tested on: Cavia porcellus; experiment: Change in mean arterial blood pressure(MABP) in guinea pigs by 1 mg/kg of intravenously administered compound; type: functional, Artery; conditions: route intravenous; in short: as §1
[7] = organism: Homo sapiens; experiment: (§2) Percent inhibition on the synthesis of thromboxane B2 at a dose of 1000 uM; type: functional
In short: (§3)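 Arachidonic acid metabolism was measured in a lysed platelet preparation. Thromboxane synthesis (as TxB2) and PGE2 production were determined at each listed test concentration.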

[8] = organism: Homo sapiens; experiment: Percentage stimulation on the synthesis of PGE-2 at a dose of 1000 uM; type: functional; in short: as §3
[9] = organism: Homo sapiens; experiment: Percentage stimulation on the synthesis of PGE-2 at a dose of 33 uM; type: functional; in short: as §3
[10] = organism: Homo sapiens; experiment: (§4) Percentage stimulation on the synthesis of PGE-2 at a dose of 10 uM; type: functional; in short: as §3
[11] = organism: Homo sapiens; experiment: Percent inhibition on the synthesis of thromboxane B2 at a dose of 333 uM; type: functional; in short: as §3
[12] = organism: Cavia porcellus; experiment: Duration of action of compound for inhibition of arachidonic acid-induced response in guinea pigs; type: functional
[13] = organism: Homo sapiens; experiment: (§5) Percent inhibition on the synthesis of thromboxane B2 at a dose of 100 uM; type: functional; in short: as §3
[14] = organism: Cavia porcellus; experiment: In vitro evaluation for antagonist activity against the contraction-induced by histamine (1 ug/mL); type: functional; conditions: read-out: I50
In short: (§6)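 Guinea pig trachea spirals were contracted by either 9,11-azo-PGH2 (a stable PGH2/TxA2 mimetic) or histamine, and compounds were tested for blockade of these contractions.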

[15] = organism: Rattus norvegicus; experiment: maximal contraction of rat stomach strip by 3 x 10e -7M serotonin; type: functional
[16] = organism: Cavia porcellus; experiment: In vitro evaluation for antagonist activity against the contraction-induced by 9,11-azo-PGH2 (0.1 ug/mL); type: functional; conditions: read-out: I50; in short: as §6
[17] = organism: Homo sapiens; experiment: Percentage stimulation on the synthesis of PGE-2 at a dose of 333 uM; type: functional; in short: as §3
[18] = organism: Homo sapiens; experiment: Percentage stimulation on the synthesis of PGE-2 at a dose of 100 uM; type: functional; in short: as §3
[19] = organism: Homo sapiens; experiment: Percent inhibition on the synthesis of thromboxane B2 at a dose of 10 uM; type: functional; in short: as §3
[20] = organism: Homo sapiens; experiment: as §5; type: functional; in short: as §3; remark: listed apart in the source
[21] = organism: Homo sapiens; experiment: as §4; type: functional; in short: as §3; remark: listed apart in the source
[22] = organism: Homo sapiens; experiment: (§7) Percentage stimulation on the synthesis of PGE-2 was at a dose of 100 uM; type: functional; in short: as §3
[23] = organism: Homo sapiens; experiment: as §2; type: functional; in short: as §3; remark: listed apart in the source
[24] = organism: Homo sapiens; experiment: (§8) Percentage stimulation on the synthesis of PGE-2 was at a dose of 1000 uM; type: functional; in short: as §3
[25] = organism: Homo sapiens; experiment: Percentage stimulation on the synthesis of PGE-2 was at a dose of 333 uM; type: functional; in short: as §3
[26] = organism: Homo sapiens; experiment: as §7; type: functional; in short: as §3; remark: listed apart in the source
[27] = organism: Homo sapiens; experiment: Percentage stimulation on the synthesis of PGE-2 was at a dose of 33 uM; type: functional; in short: as §3
[28] = molecular target: T1, Thromboxane A2 receptor; experiment: Compound was evaluated for inhibition of specific binding of HSQ (5,6-di-3H-SQ 29,548) in washed platelets; set-up: species or system Cavia porcellus
[29] = organism: Homo sapiens; experiment: as §8; type: functional; in short: as §3; remark: listed apart in the source
[30] = organism: Cavia porcellus; experiment: Duration of action of compound for Inhibition of arachidonic acid-induced response in guinea pigs; type: functional

Q: Which A50 [1] does the source give for `O=C(O)CCC/C=C\CC1C2CCC(O2)C1CSCCOc1ccccc1` (configuration not stated) here?
A: 0.1 µM

Q: `CCCSCC1C2CCC(O2)C1C/C=C\CCCC(=O)O` (configuration not stated) was tested. Which Kd [2] did it give?
A: 97 nM

Q: And the IC50 [3]?
A: 700 nM

Q: And the Activity [4]?
A: 131% and 97%

Q: What about the Activity [5] of the same molecule?
A: 50%

Q: What about the Agonist activity [6] of the same molecule?
A: 50%

Q: What does the source list for `C=CCSCC1C2CCC(O2)C1C/C=C\CCCC(=O)O` (configuration not stated)?
A: Inhibition [7]: 61.5%; Kd [2]: 76 nM; Stimulation [8]: 1820%; Stimulation [9]: 380%; Stimulation [10]: 220%; Inhibition [11]: 51.8%; Duration [12]: >60 min; IC50 [3]: 500 nM; Activity [4]: 273% and 98%; Inhibition [13]: 22.1%; IC50 [14]: > 100 µM; Contraction [15]: 26%; IC50 [16]: 3800 nM; Stimulation [17]: 1650%; Stimulation [18]: 860%; Agonist activity ([6]; 1 mg/kg): 115% and 165%

Q: Which A50 [1] does the source give for `CCCCCCSC[C@H]1C2CCC(O2)[C@H]1C/C=C\CCCC(=O)O` (some centres not stated) here?
A: 39 µM

Q: What does the source list for `CCCCCSCCC1C2CCC(O2)C1C/C=C\CCCC(=O)O` (configuration not stated)?
A: inhibition [19]: 33%; inhibition [20]: 80%; Stimulation [21]: 13%; Stimulation [22]: -45%; inhibition [23]: 90%; Stimulation [24]: -75%

Q: How did the Contraction [15] turn out when `CSCSCC1C2CCC(O2)C1C/C=C\CCCC(=O)O` (configuration not stated) was run?
A: 28%

Q: Which Inhibition [7] does the source give for `CC/C=C\CCSCC1C2CCC(O2)C1C/C=C\CCCC(=O)O` (configuration not stated) here?
A: 91.2%

Q: And the Stimulation [25]?
A: 1340%

Q: What about the Stimulation [10] of the same molecule?
A: 210%

Q: What about the Stimulation [26] of the same molecule?
A: 900%

Q: What about the Stimulation [27] of the same molecule?
A: 420%

Q: And the Kd [28]?
A: 0.4 nM

Q: What about the Inhibition [11] of the same molecule?
A: 56.9%

Q: What about the IC50 [3] of the same molecule?
A: 200 nM

Q: What about the Activity [4] of the same molecule?
A: 245% and 97%

Q: What about the Inhibition [13] of the same molecule?
A: 24.4%

Q: And the IC50 [14]?
A: > 100 µM

Q: What about the Stimulation [29] of the same molecule?
A: 1920%

Q: And the IC50 [16]?
A: 380 nM

Q: What about the Duration [30] of the same molecule?
A: >60 min

Q: What about the A50 [1] of the same molecule?
A: 0.2 µM

Q: `O=C(O)CCC/C=C\CC1C2CCC(O2)C1CSCCCc1ccccc1` (configuration not stated) was tested. Which A50 [1] did it give?
A: 0.2 µM

Q: Which results are given for `CCCCCC[S+]([O-])CC1C2CCC(O2)C1C/C=C\CCCC(=O)O` (configuration not stated)?
A: Contraction [15]: 9%; A50 [1]: 21 µM

Q: Which Duration [12] does the source give for `CCCCCC(C)SCC1C2CCC(O2)C1C/C=C\CCCC(=O)O` (configuration not stated) here?
A: 0 min

Q: For `CCCCCCS(=O)(=O)CC1C2CCC(O2)C1C/C=C\CCCC(=O)O` (configuration not stated), which A50 [1] is on record?
A: 8 µM

Q: For `O=C(O)CCC/C=C\CC1C2CCC(O2)C1CSCCc1ccccc1` (configuration not stated), which A50 [1] is on record?
A: 23 µM

Q: How did the Contraction [15] turn out when `CSCC1C2CCC(O2)C1C/C=C\CCCC(=O)O` (configuration not stated) was run?
A: 30%
